Experimental data as given in ChEMBL document CHEMBL3124791 (J Med Chem, 2014).
Values after ≈ are worked out from the molar mass of the structure shown. Active and inactive are the calls of the source. The calls are words filed in the database; no cut-off is given here.

Assays:
A549 [1] = assay: Cytotoxicity against human A549 cells by SRB assay; format: functional
Method in brief: (§1)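 Sulforhodamine B growth assay across A-549, KB, P-gp-expressing KBvin and DU145 lines. […] Mean ± SD, at least triplicate.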

[2] = Cytotoxicity against human KBVIN cells by SRB assay; format: functional; method in brief: as §1
DU-145 = assay: Cytotoxicity against human DU145 cells by SRB assay; format: functional; method in brief: as §1
KB = assay: Cytotoxicity against human KB cells by SRB assay; format: functional; method in brief: as §1
MCF7 = assay: Antitumor activity against human MCF7 cells xenografted in athymic Balb/c nu/nu mouse assessed as tumor growth inhibition at 4 mg/kg, iv administered as Q3D X 6 regimen; format: functional
Method in brief: (§2)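 At 100–300 mm3 tumors, mice sorted into treated and control groups (n = 7). Dosing 4 mg/kg i.v. every 3 days; vehicle 5% PEG400/PBS. Stopped when control tumors reached about 1500 mm3; tumors excised and weighed. Inhibitory rate = [1 − mean treated/control tumor weight] × 100; body weight and deaths recorded.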

Tubulin (Homo sapiens) [3] = target: T1, Tubulin (Homo sapiens) (UniProt P68371+Q9H4B7+P0DPH7+P68366+Q13509+Q71U36+P04350+Q3ZCM7+P07437+P68363+Q9BQE3+Q6PEY2+Q13885+Q9BVA1+Q9BUF5); assay: Displacement of [3H]colchine from tubulin (unknown origin) at 1 uM after 10 mins; format: protein-complex assay
[4] = Aqueous solubility of the compound in phosphate buffer at pH 7.4 after 4 hrs by HPLC-UV method; format: physicochemical; conditions: pH 7.4, 4 h
Mus musculus [5] = assay: Toxicity in athymic Balb/c nu/nu mouse xenografted with human MCF7 cells assessed as change in body weight at 4 mg/kg, iv administered as Q3D X 6 regimen (reference value: 0.10%); format: organism-based; design: dose 4 mg/kg, route intravenous; conditions: in vivo; method in brief: as §2
Mus musculus [6] = assay: Toxicity in athymic Balb/c nu/nu mouse xenografted with human MCF7 cells assessed as death at 4 mg/kg, iv administered as Q3D X 6 regimen; format: organism-based; design: dose 4 mg/kg, route intravenous; conditions: in vivo; method in brief: as §2
Tubulin = assay: Inhibition of tubulin (unknown origin) polymerization incubated for 15 mins prior to GTP addition measured after 20 mins by turbidimetry; format: protein-complex assay, Homo sapiens
Tubulin (Homo sapiens) [7] = target: T1, Tubulin (Homo sapiens); assay: Displacement of [3H]colchine from tubulin (unknown origin) at 5 uM after 10 mins; format: protein-complex assay
Liver microsome = assay: Half life in human liver microsomes at 1 uM by LC-MS analysis; format: ADME
Tubulin (Homo sapiens) [8] = target: T1, Tubulin (Homo sapiens); assay: Inhibition of tubulin polymerization in human A549 cells assessed as disappearance of microtubule network at 100 nM after 24 hrs by Hoechst 33342 staining-based immunocytochemistry relative to control; format: cell-based
Canis lupus familiaris [9] = species on record: Canis lupus familiaris; conditions: 10 uM
A549 [10] = assay: Cell cycle arrest in human A549 cells assessed as accumulation at G2/M phase at 300 nM after 24 hrs by propidium iodide staining-based FACS analysis; format: functional
A549 [11] = assay: Cell cycle arrest in human A549 cells assessed as accumulation at G2/M phase after 24 hrs by propidium iodide staining-based FACS analysis; format: functional
A549 [12] = assay: Cell cycle arrest in human A549 cells assessed as accumulation at G2/M phase at 3 nM after 24 hrs by propidium iodide staining-based FACS analysis; format: functional
Method in brief: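 A549 cells treated 24 h (0.1% DMSO control), washed in PBS, fixed in 70% ice-cold ethanol at 4 °C for 24 h. RNase (0.05 mg/mL, 37 °C, 30 min), then propidium iodide 0.05 mg/mL for 30 min at rt in the dark. Cell-cycle distribution read by flow cytometry.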

Canis lupus familiaris [13] = species on record: Canis lupus familiaris; assay: (§3) Competitive inhibition of dog brain tubulin using colchicine as substrate incubated for 45 mins prior to substrate addition measured after 45 mins by fluorescence assay
Method in brief: (§4)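 Dog brain tubulin 4 μM in 25 mM PIPES pH 6.8, 1 mM EGTA, 3 mM MgCl2, preincubated with compound (0.1–10 μM) 45 min at 37 °C. […] Mean ± SD, at least three replicates.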

[14] = as §3; design: species or system Canis lupus familiaris; method in brief: as §4
Tubulin (Homo sapiens) [15] = target: T1, Tubulin (Homo sapiens); assay: Inhibition of tubulin polymerization in human A549 cells assessed as disappearance of microtubule network at 3 nM after 24 hrs by Hoechst 33342 staining-based immunocytochemistry relative to control; format: cell-based
Method in brief: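 A549 cells exposed to compound 24 h (0.1% DMSO control), fixed in 4% paraformaldehyde, permeabilized with 0.1% Triton X-100, blocked with 5% BSA. Stained with anti-α-tubulin (1:2000, 2 h) and a fluorescent anti-mouse secondary (1 h), nuclei with Hoechst 33342. Imaged at 20× for microtubule network loss.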

Canis lupus familiaris [16] = species on record: Canis lupus familiaris; assay: Competitive inhibition of dog brain tubulin using BODIPY FL-vinblastine as substrate at 30 to 100 uM incubated for 30 mins prior to substrate addition measured after 30 mins by fluorescence assay
Method in brief: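 Tubulin 4 μM from fresh dog brain in 25 mM PIPES pH 6.8, 1 mM EGTA, 3 mM MgCl2, preincubated with compound (10, 30, 100 μM) 30 min at 37 °C. BODIPY FL-vinblastine 2 μM then added for another 30 min. Fluorescence (ex 470/em 515 nm) decrease converted to % inhibition. Mean ± SD of at least three independent experiments.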

Row | Compound | GI50 (A549 [1]) [nM] | GI50 [2] [nM] | GI50 (DU-145) [nM] | GI50 (KB) [nM] | further results
1 | COc1ccc2c(c1)OCCN2c1nc(Cl)nc2ccccc12 | 199 | 195 | 169 | 153 | 
2 | COc1ccc2c(c1)N(C)C(=O)CN2c1nc(C)nc2ccccc12 | 19 | 25 | 22 | 17 | inhibition in vivo at 4 mg/kg (MCF7): 51%; inhibition (Tubulin (Homo sapiens) [3]): 82%; solubility [4]: 4.2 µg/mL (≈ 12.6 µM); Activity (Mus musculus [5]): 2.28%; Activity (Mus musculus [6]): Non-toxic; IC50 (Tubulin): 1300 nM; inhibition (Tubulin (Homo sapiens) [7]): 96%; t1/2 (Liver microsome): 22 min
3 | COc1ccc2c(c1)CCN2c1nc(Cl)nc2ccccc12 | 233 | 197 | 165 | 227 | 
4 | COc1ccc2c(c1)CCCN(c1nc(Cl)nc3ccccc13)C2 | 7570 | 5450 | 6810 | 11300 | 
5 | COc1ccc2c(c1)CCCCN2c1nc(Cl)nc2ccccc12 | 191 | 197 | 165 | 227 | 
6 | Cc1nc(N2CCCc3cc(Br)ccc32)c2ccccc2n1 | 211 | 169 | 198 | 178 | 
7 | COc1ccc2c(c1)C(=O)CCN2c1nc(Cl)nc2ccccc12 | 27 | 33 | 31 | 28 | 
8 | COc1ccc2c(c1)CCCN2c1nc(Cl)nc2ccccc12 |  |  |  |  | inhibition in vivo at 4 mg/kg (MCF7): 22.9%; Activity (Mus musculus [5]): -7.9%; Activity (Mus musculus [6]): Non-toxic
9 | CC(=O)O[C@H]1C(=O)[C@@]2(C)[C@H]([C@H](OC(=O)c3ccccc3)[C@]3(O)C[C@H](OC(=O)[C@H](O)[C@@H](NC(=O)c4ccccc4)c4ccccc4)C(C)=C1C3(C)C)[C@]1(OC(C)=O)CO[C@@H]1C[C@@H]2O [PACLITAXEL] | 7.6 | 1210 | 6 | 6.4 | inhibition (Tubulin (Homo sapiens) [8]): inactive
10 | COc1ccc2c(c1)CCCCN2c1nc(C)nc2ccccc12 | 21 | 20 | 18 | 19 | inhibition (Tubulin (Homo sapiens) [3]): 46%; solubility [4]: 2.94 µg/mL (≈ 9.2 µM); IC50 (Tubulin): 870 nM; inhibition (Tubulin (Homo sapiens) [7]): 89%; t1/2 (Liver microsome): 24.85 min
11 | COc1ccc2c(c1)C(=O)CCN2c1nc(C)nc2ccccc12 | 24 | 21 | 21 | 19 | inhibition (Tubulin (Homo sapiens) [3]): 56%; solubility [4]: 1.21 µg/mL (≈ 3.79 µM); IC50 (Tubulin): 940 nM; inhibition (Tubulin (Homo sapiens) [7]): 87%; t1/2 (Liver microsome): 20.89 min
12 | CC[C@]1(O)C[C@H]2CN(CCc3c([nH]c4ccccc34)[C@@](C(=O)OC)(c3cc4c(cc3OC)N(C=O)[C@H]3[C@@](O)(C(=O)OC)[C@H](OC(C)=O)[C@]5(CC)C=CCN6CC[C@]43[C@@H]65)C2)C1 |  |  |  |  | inhibition (Canis lupus familiaris [9]): 50%
13 | COc1ccc2c(c1)CCCN(c1nc(C)nc3ccccc13)C2 | 16700 | 14800 | 14600 | 19600 | 
14 | COc1ccc2c(c1)CCCN2c1nc(C)nc2ccccc12 |  |  |  |  | inhibition in vivo at 4 mg/kg (MCF7): 47.3%; Activity (Mus musculus [5]): -15.7%
15 | Cc1ccc2c(c1)CCCN2c1nc(C)nc2ccccc12 | 211 | 176 | 187 | 204 | 
16 | COc1ccc2c(c1)CCN2c1nc(C)nc2ccccc12 | 268 | 216 | 243 | 320 | 
17 | Cc1ccc2c(c1)CCCN2c1nc(Cl)nc2ccccc12 | 43 | 46 | 57 | 48 | 
18 | COc1cc2c(c(OC)c1OC)-c1ccc(OC)c(=O)cc1[C@@H](NC(C)=O)CC2 |  |  |  |  | Activity (A549 [10]): Active; Activity (A549 [11]): Dose-dependent effect
19 | COc1ccc2c(c1)C(O)CCN2c1nc(C)nc2ccccc12 (centres undefined) | 19 | 17 |  | 18 | inhibition (Tubulin (Homo sapiens) [3]): 75%; solubility [4]: 8.72 µg/mL (≈ 27.1 µM); IC50 (Tubulin): 970 nM; inhibition (Tubulin (Homo sapiens) [7]): 94%; t1/2 (Liver microsome): 42.44 min
20 | COc1ccc2c(c1)NC(=O)CN2c1nc(C)nc2ccccc12 | 3.2 | 2.2 | 1.9 | 2.3 | inhibition (Tubulin (Homo sapiens) [3]): 93%; Activity (Mus musculus [6]): Toxic; Activity (A549 [11]): Dose-dependent effect; Activity (A549 [12]): Active; inhibition (Canis lupus familiaris [13]): Dose-dependent effect; IC50 [14]: 550 nM; inhibition (Tubulin (Homo sapiens) [7]): 99%; inhibition (Tubulin (Homo sapiens) [15]): Active; inhibition (Canis lupus familiaris [16]): inactive; t1/2 (Liver microsome): 54.81 min
21 | COc1ccc2c(c1)OCCN2c1nc(C)nc2ccccc12 | 189 | 169 | 198 | 211 | 
